Results published in ChEMBL document CHEMBL1124137, “Synthesis and testing of quinone-based bis(2,2-dimethyl-1-aziridinyl)phosphinyl carbamates as radiation-potentiating antitumor agents” (1988).

Key:
Format in all cases: functional
[1] = system: Mus musculus; experiment: Median survival time (MST) of treated mice infected by P-388 leukemia, as percent of the MST of untreated controls when treated with a dose of 200 mg/Kg of compound
Method in brief: (§1)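 P-388 leukemia kept as ascites in DBA/2 mice. CDF1 female mice (16–20 g) received 10⁶ cells; six mice per dose and 10 untreated leukemia controls. Drug in water with Tween 80, given within 15 min of dissolution as a single ip injection on day 1 after implant. Mice observed until death; %T/C is treated over control median survival time. Average weight change taken on day 5.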

[2] = system: Mus musculus; experiment: Average weight change on day 5 in mice infected by P-388 leukemia when treated with a dose of 100 mg/Kg of compound; method in brief: as §1
[3] = system: Mus musculus; experiment: Average weight change on day 5 in mice infected by P-388 leukemia when treated with a dose of 50 mg/Kg of compound; method in brief: as §1
[4] = system: Mus musculus; experiment: Average weight change on day 5 in mice infected by P-388 leukemia when treated with a dose of 200 mg/Kg of compound; method in brief: as §1
[5] = system: Mus musculus; experiment: Median survival time (MST) of treated mice infected by P-388 leukemia, as percent of the MST of untreated controls when treated with a dose of 50 mg/Kg of compound; method in brief: as §1
[6] = system: Mus musculus; experiment: Average weight change on day 5 in mice infected by P-388 leukemia when treated with a dose of 400 mg/Kg of compound; method in brief: as §1
[7] = system: Mus musculus; experiment: Median survival time (MST) of treated mice infected by P-388 leukemia, as percent of the MST of untreated controls when treated with a dose of 100 mg/Kg of compound; method in brief: as §1
[8] = system: Mus musculus; experiment: Median survival time (MST) of treated mice infected by P-388 leukemia, as percent of the MST of untreated controls when treated with a dose of 400 mg/Kg of compound; method in brief: as §1
[9] = system: Mus musculus; experiment: Average weight change on day 5 in mice infected by P-388 leukemia when treated with a dose of 8 mg/Kg of compound
Method in brief: (§2)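 P-388 leukemia kept as ascites in DBA/2 mice; 10⁶ cells implanted into female CDF₁ mice (16–20 g), six mice per dose, 10 untreated leukemia controls. Compound dissolved in water with Tween 80 and given as a single ip injection on day 1 after implant, within 15 min of dissolving. Body weight change averaged on day 5.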

[10] = system: Mus musculus; experiment: Average weight change on day 5 in mice infected by P-388 leukemia when treated with a dose of 32 mg/Kg of compound; method in brief: as §2
[11] = system: Mus musculus; experiment: Average weight change on day 5 in mice infected by P-388 leukemia when treated with a dose of 128 mg/Kg of compound; method in brief: as §2
[12] = system: Mus musculus; experiment: Median survival time (MST) of treated mice infected by P-388 leukemia, as percent of the MST of untreated controls when treated with a dose of 16 mg/Kg of compound; method in brief: as §1
[13] = system: Mus musculus; experiment: Average weight change on day 5 in mice infected by P-388 leukemia when treated with a dose of 256 mg/Kg of compound; method in brief: as §2
[14] = system: Mus musculus; experiment: Median survival time (MST) of treated mice infected by P-388 leukemia, as percent of the MST of untreated controls when treated with a dose of 32 mg/Kg of compound; method in brief: as §1
[15] = system: Mus musculus; experiment: Median survival time (MST) of treated mice infected by P-388 leukemia, as percent of the MST of untreated controls when treated with a dose of 8 mg/Kg of compound; method in brief: as §1
[16] = system: Mus musculus; experiment: Median survival time (MST) of treated mice infected by P-388 leukemia, as percent of the MST of untreated controls when treated with a dose of 128 mg/Kg of compound; method in brief: as §1
[17] = system: Mus musculus; experiment: Median survival time (MST) of treated mice infected by P-388 leukemia, as percent of the MST of untreated controls when treated with a dose of 256 mg/Kg of compound; method in brief: as §1
[18] = system: Mus musculus; experiment: Median survival time (MST) of treated mice infected by P-388 leukemia, as percent of the MST of untreated controls when treated with a dose of 64 mg/Kg of compound; method in brief: as §1
[19] = system: Mus musculus; experiment: Average weight change on day 5 in mice infected by P-388 leukemia when treated with a dose of 64 mg/Kg of compound; method in brief: as §2
[20] = system: Mus musculus; experiment: Average weight change on day 5 in mice infected by P-388 leukemia when treated with a dose of 16 mg/Kg of compound; method in brief: as §2

Row | Compound | T/C [1] [%] | AWC [2] [g] | AWC [3] [g] | AWC [4] [g] | T/C [5] [%] | AWC [6] [g] | T/C [7] [%] | T/C [8] [%] | AWC [9] [g] | AWC [10] [g] | AWC [11] [g] | T/C [12] [%] | AWC [13] [g] | T/C [14] [%] | T/C [15] [%] | T/C [16] [%] | T/C [17] [%] | T/C [18] [%] | AWC [19] [g] | AWC [20] [g]
1 | CCOC(=O)NP(=O)(N1CC1(C)C)N1CC1(C)C (stereo not given) [METUREDEPA] | 231 | -0.4 | -0.7 | -0.2 | 163 | -1.3 | 181 | 244 | – | – | – | – | – | – | – | – | – | – | – | –
2 | CC1(C)CN1P(=O)(NC(=O)OCC/N=C1C(O)=C(Cl)/C(=N\CCOC(=O)NP(=O)(N2CC2(C)C)N2CC2(C)C)C(O)=C/1Cl)N1CC1(C)C (stereo not given) | – | – | – | – | – | – | – | – | -0.4 | -0.6 | -0.9 | 124 | -2.1 | 129 | 118 | 135 | 165 | 124 | -1.2 | -1.1
